Laboratory results taken from ChEMBL document CHEMBL1139721, “Inhibition of P-glycoprotein-mediated multidrug efflux by aminomethylene and ketomethylene analogs of reversins” (Bioorg Med Chem Lett, 2006).
Peptide text beside a SMILES is read from it. * marks the point of attachment. Cbz = O=C(OCc1ccccc1)*; Boc = CC(C)(C)OC(=O)*; OcHex = C1CCC(O*)CC1; OBn = c1ccc(CO*)cc1; OtBu = CC(C)(C)O*

System: K562/R7
Assay: Inhibition of P-glycoprotein-mediated daunorubicin efflux in K562/R7 cells at 10 uM relative to control
Assay type: cell-based
Details: Homo sapiens
Outline: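 K562/R7 human leukemic cells with high P-glycoprotein expression, 1 million per mL RPMI 1640, incubated 1 h at 37 °C with daunorubicin (10 μM final) with or without inhibitor at 10 µM. Cells washed twice in ice-cold PBS, held on ice, then read by flow cytometry. Activity expressed relative to cyclosporin A (2 μM final, set as 100%). Duplicates, at least three separate experiments; SD reported.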

| Structure (SMILES) | inhibition [%] |
| --- | --- |
| CC(C)(C)OC(=O)N[C@@H](CCC(=O)OCc1ccccc1)CN[C@@H](CCCCNC(=O)OCc1ccccc1)C(=O)OC(C)(C)C | 79.1 |
| CC(C)C(OC(=O)CC[C@H](NCCCC(=O)N[C@@H](CCC(=O)OCc1ccccc1)C(=O)OCc1ccccc1)C(=O)OCc1ccccc1)C(C)C | 54.7 |
| CC(C)(C)OC(=O)N[C@@H](CCC(=O)OC1CCCCC1)C(=O)N[C@@H](CCCCNC(=O)OCc1ccccc1)C(=O)OC(C)(C)C (Boc-Glu(OcHex)-Lys(Cbz)-OtBu) | 85.4 |
| O=C(CCC(=O)N[C@@H](CCC(=O)OCc1ccccc1)C(=O)OCc1ccccc1)N[C@@H](CCC(=O)OCc1ccccc1)C(=O)OCc1ccccc1 | 93.7 |
| CC(C)C(OC(=O)CC[C@H](NC(=O)OC(C)(C)C)C(=O)N[C@@H](CCCCNC(=O)OCc1ccccc1)C(=O)OC(C)(C)C)C(C)C | 52.7 |
| O=C(CCCN[C@@H](CC(=O)OCc1ccccc1)C(=O)OCc1ccccc1)N[C@@H](CCC(=O)OCc1ccccc1)C(=O)OCc1ccccc1 | 82.2 |
| CC(C)(C)OC(=O)N[C@@H](CC(=O)OCc1ccccc1)C(=O)N[C@@H](CCCCNC(=O)OCc1ccccc1)C(=O)OC(C)(C)C (Boc-Asp(OBn)-Lys(Cbz)-OtBu) | 72.7 |
| CC(C)(C)OC(=O)N[C@@H](CC(=O)OCc1ccccc1)C(=O)CCC(=O)N[C@@H](CCCCNC(=O)OCc1ccccc1)C(=O)OC(C)(C)C | 86.6 |
| O=C(CCCN[C@@H](CCC(=O)OC1CCCCC1)C(=O)OCc1ccccc1)N[C@@H](CCC(=O)OCc1ccccc1)C(=O)OCc1ccccc1 | 98.3 |
| CC(C)C(OC(=O)CC[C@@H](C(=O)OCc1ccccc1)N(CCCC(=O)N[C@@H](CCC(=O)OCc1ccccc1)C(=O)OCc1ccccc1)CCCC(=O)N[C@@H](CCC(=O)OCc1ccccc1)C(=O)OCc1ccccc1)C(C)C | 3.35 |
| O=C(CCC(=O)N[C@@H](CCC(=O)OC1CCCCC1)C(=O)OCc1ccccc1)N[C@@H](CCC(=O)OCc1ccccc1)C(=O)OCc1ccccc1 | 94.5 |
| CC(C)(C)OC(=O)N[C@H](CN[C@@H](CCCCNC(=O)OCc1ccccc1)C(=O)OC(C)(C)C)CC(=O)OCc1ccccc1 | 74.1 |
